Bioassay records (PubChem)
MrgX1 allo act – allosterically activates human MrgX1 receptor signaling. MrgX1-HEK293, Fluo-4 calcium flux, FDSS; active compounds read high. B-score at 10 µM. actives 0.63% (n = 310,000);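 active = plate-corrected calcium response at least 3 library SD above typical, normal starting fluorescence, not activating the receptor alone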;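 also: compound read alongside a low EC10 to EC30 dose of BAM8-22 agonist; peak minus trough fluorescence over baseline measured at the second addition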
Target sequence (Q96LB2 whole entry, looked up): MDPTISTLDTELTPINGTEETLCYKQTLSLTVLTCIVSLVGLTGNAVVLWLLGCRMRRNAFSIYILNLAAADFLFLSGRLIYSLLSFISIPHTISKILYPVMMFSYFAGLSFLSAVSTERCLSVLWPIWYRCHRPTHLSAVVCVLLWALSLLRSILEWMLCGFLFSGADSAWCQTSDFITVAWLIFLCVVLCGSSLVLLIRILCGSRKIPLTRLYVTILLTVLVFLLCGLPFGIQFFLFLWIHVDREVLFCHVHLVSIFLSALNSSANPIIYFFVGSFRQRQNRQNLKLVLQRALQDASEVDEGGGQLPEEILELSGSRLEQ
MrgX1 antagonist – blocks BAM8-22 activation of human MrgX1 receptor; Q96LB2; MRGX1-HEK293 calcium flux, Fluo-4, BAM8-22 antagonism; active compounds read low; B-score at 10 µM; actives 1.3% (n = 310,000); AID 588676;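 active = calcium-response B-score plate-corrected more than 3 library SD below zero, starting fluorescence within 5 deviations, no agonist response on first addition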;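 also: peak minus trough fluorescence over baseline after final BAM8-22 challenge near maximal dose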
RGS4 pot – RGS4 potentiation or activation; B-score at 10 µM; HEK293 M3R/inducible RGS4, carbachol calcium flux Fluo4; active compounds read low; actives 0.92% (n = 310,000);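 active = B-score of the integrated calcium signal more than 4 SD below the library mean, with starting fluorescence not abnormally high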;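 also: negative B-score means reduced calcium response which marks RGS4 activation or potentiation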
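Reagent: ECmax carbachol challenge; Test system: M3R-expressing HEK293 line, RGS4 induced by doxycycline; Schedule: overnight RGS4 induction, 30 min dye load 37 °C, 20 min compound RT; Detection: calcium dye Fluo4 fluorescence; Read-out: Agonist-evoked peak-minus-minimum fluorescence over baseline, integrated ratio, B score.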
RGS4 inh – inhibitors of human RGS4 | P49798 | HEK293 M3R/RGS4 inducible, Fluo-4 calcium flux; active compounds read high; triggered by carbachol at its EC20 | B-score at 10 µM | actives 0.45% (n = 310,000);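 active = B-score, a plate-corrected calcium signal, over three deviations above library mean, with baseline fluorescence within five deviations of library mean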;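 also: RGS4 expression induced by doxycycline in cells with stable M3 receptor; B-score is computed from the integrated fluorescence ratio over baseline after carbachol; higher B-score means a larger calcium signal and so more RGS4 inhibition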
Target sequence (P49798 whole entry, looked up): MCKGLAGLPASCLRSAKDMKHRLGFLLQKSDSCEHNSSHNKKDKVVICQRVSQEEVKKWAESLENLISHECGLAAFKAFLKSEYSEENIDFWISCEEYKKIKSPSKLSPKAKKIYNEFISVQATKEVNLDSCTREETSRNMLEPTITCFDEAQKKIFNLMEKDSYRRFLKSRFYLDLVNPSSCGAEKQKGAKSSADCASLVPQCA
MrgX1 ag – human MrgX1 receptor agonism, primary screen | Q96LB2 | MrgX1-HEK293 cells, Fluo-4 calcium fluorescence, agonist mode; active compounds read high | B-score at 10 µM | actives 0.44% (n = 310,000) | AID 588627;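 active = calcium response B-score plate-corrected fluorescence ratio at least 3 library SD, with starting fluorescence B-score inside 5 SD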
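System – MrgX1-expressing HEK293 cells · Incubation – cells plated overnight, dye loaded 0.5 h 37 °C, 0.5 h room temperature · Technique – kinetic Fluo-4 NW fluorescence of intracellular calcium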
MrgX1 antag conf – human MrgX1 receptor antagonism, re-confirmation screen | shares compounds with MrgX1 antagonist | remaining BAM8-22 calcium response % of control (active compounds read low), % at 10 µM | MrgX1-HEK293, BAM8-22 calcium flux, Fluo-4; active compounds read low | AID 602420 | actives 19% (n = 2,300);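 active = remaining agonist calcium response no higher than 100% minus 3 SD of agonist-only control wells, with starting fluorescence near control levels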;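 also: agonist BAM8-22 given at a near maximal EC90 to ECmax level; peak minus minimum fluorescence divided by baseline after agonist addition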
HEK293 Ca flux – MrgX1 antagonist counter-screen hit in parental HEK293 cells | shares compounds with MrgX1 antagonist | Fluo-4 calcium fluorescence, FDSS | fluorescence ratio F(max-min)/F0 at 10 µM | actives 2% (n = 4,000) | AID 624111;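 active = duplicate-averaged calcium fluorescence ratio at least three times the standard deviation of buffer wells, a nonspecific response in parental cells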
HEK293 Ca counter – activity in parental HEK293 cells without MrgX1; shares compounds with MrgX1 antagonist; parental HEK293 calcium flux, Fluo-4 fluorescence ratio; active compounds read high; fluorescence ratio F(max-min)/F0 at 10 µM; actives 0.4% (n = 4,000);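 active = calcium fluorescence ratio, averaged over duplicates, at least 3 SD of the buffer-well ratio, meaning a nonspecific response in receptor-free cells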;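 also: untransfected parental HEK293 lacking MrgX1 used as counterscreen for MrgX1 allosteric activators; fluorescence change taken during the second addition on a kinetic imager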
HEK293 Ca cntr2 – activity in parental HEK293 cells lacking MrgX1 receptor. actives 8.7% (n = 4,000). Fluo-4 calcium fluorescence (FDSS); active compounds read high. fluorescence ratio F(max-min)/F0 at 10 µM. shares compounds with MrgX1 antagonist;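 active = calcium fluorescence ratio at least three times the spread of buffer wells, meaning a non-specific response in parental cells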
Active calls of the source: *; i = inactive; / = no result given. Only some compounds are listed: those with a hit (about 3.5% of all), similar ones and a draw of the others.

SMILES	MrgX1 allo act	MrgX1 antagonist	RGS4 pot	RGS4 inh	MrgX1 ag	MrgX1 antag conf	HEK293 Ca flux	HEK293 Ca counter	HEK293 Ca cntr2
CC1CCN(S(=O)(=O)c2ccc3c(c2)N(C)C(=O)CC(=O)N3C)CC1	i	i	i	i	i	/	/	/	/
COc1ccccc1C(=O)NC(=S)NNC(=O)c1sc2ccccc2c1Cl	i	-12*	-9.1*	i	i	i	i	i	i
Cc1ccc2nc(SCC(=O)NCc3ccc(F)cc3)nc(=O)n2c1	i	i	i	i	i	/	/	/	/
CCOc1ccc(C2C(C#N)=C(N)SC(N)=C2C#N)c(OCC)c1	i	i	i	i	i	/	/	/	/
COc1ccc(C(C)=O)cc1COC(=O)CCNS(=O)(=O)c1ccc(C)c(C)c1	i	i	i	i	i	/	/	/	/
CCOc1cnc(-c2ccc(OC)cc2)o1	i	-4.6*	i	i	i	i	i	i	i
Cc1ccc(S(=O)(=O)N2CCN(CC(O)c3ccccc3)CC2)cc1C (stereo not given)	i	-5*	i	i	i	i	i	i	i
COc1ccc(CCN=C(C)c2cc(C)c(C)cc2O)cc1OC	i	i	i	i	i	/	/	/	/
COC(=O)c1sc(-c2ccc(C(C)(C)C)cc2)cc1NC(=O)CCC(=O)O	i	-6.6*	i	i	i	58%*	i	i	i
O=C(CSc1ccccn1)Nc1nc2ccccc2s1	i	-7.6*	i	i	i	85%*	i	i	i
COc1ccc(CCNc2oc(Cc3cccc4ccccc34)nc2C#N)cc1OC	i	i	i	i	i	/	/	/	/
NS(=O)(=O)c1ccc(CCNC(=S)NC2CCCCC2)cc1	i	i	i	i	i	/	/	/	/
Cc1ccc(C(=O)c2c[nH]c3c(F)cc(F)cc3c2=O)cc1	i	-6.8*	i	i	i	i	i	i	i
Cc1nn(CCO)c2nc(-c3cccs3)cc(C(F)(F)F)c12	i	-9.5*	i	i	i	i	i	i	i
Cc1nn(C)c(-c2n[nH]c(=S)n2-c2ccccc2)c1Cl	i	-4.7*	i	i	i	i	i	i	i
CCCCCNC(=O)c1cc(S(=O)(=O)N2CCCCC2)ccc1F	i	-7.9*	i	i	i	i	i	i	i
CC(C)(C)C(=O)Nc1cccc(-c2cc(-c3c(Cl)cccc3Cl)no2)c1	i	i	i	i	i	/	/	/	/
Cc1ccc(Cl)cc1NC(=S)N1CCC(c2ccccc2)C1 (stereo not given)	i	i	i	i	i	/	/	/	/
CCOC(=O)C(=CNc1cc(C(F)(F)F)ccc1N1CCOCC1)C(=O)OCC	i	i	i	i	i	/	/	/	/
COc1cc(NC(=O)c2cc3ccccc3cc2O)c(OC)cc1Cl	i	i	i	i	i	/	/	/	/
O=S(=O)(Nc1nc(-c2ccccc2)cs1)c1cccc(C(F)(F)F)c1	i	-7.4*	i	i	i	i	i	i	i
N#Cc1c(-c2ccccc2)cc(-c2ccccc2)[nH]c1=O	i	i	i	i	i	/	/	/	/
O=C(c1ccccc1F)n1c2c(c3ccccc31)CCCC2	i	i	i	i	i	/	/	/	/
CC(=O)NC(=S)Nc1ccccc1C(=O)NC1CCCCC1	i	-8.3*	i	i	i	i	i	i	i
COc1ccc(NC(=S)N2CCCC(c3nc4ccc(C)cc4[nH]3)C2)cc1 (stereo not given)	i	-9.5*	i	i	i	i	i	i	i
SMILES	MrgX1 allo act	MrgX1 antagonist	RGS4 pot	RGS4 inh	MrgX1 ag	MrgX1 antag conf	HEK293 Ca flux	HEK293 Ca counter	HEK293 Ca cntr2
Cc1cnc(C(=O)OCC(=O)c2csc(N3CCCCC3)n2)cn1	i	-5.7*	i	i	i	i	i	i	i
O=C(NCC(c1ccco1)N1CCc2ccccc2C1)C(=O)Nc1ccc(F)cc1F (stereo not given)	i	-5.8*	i	i	i	i	i	i	i
Cn1cc(Br)c(C(=O)NNC(=O)Nc2ccccc2C(F)(F)F)n1	i	i	i	i	i	/	/	/	/
CCOC(=O)Cn1cc(C(=O)C(C)(C)C)c2ccccc21	i	-4.9*	i	i	i	i	i	i	i
CC(C)CN(C(=O)c1ccco1)C1CCS(=O)(=O)C1 (stereo not given)	i	-4.9*	i	i	i	i	i	i	i
N#C/C(=C\c1ccc(OCc2ccc(Br)cc2)cc1)C(=O)Nc1cccc(C(=O)O)c1	i	i	i	i	i	/	/	/	/
COCCn1c(SC(C)C(=O)Nc2ccc(N3CCOCC3)cc2)nnc1-c1ccncc1 (stereo not given)	i	i	i	i	i	/	/	/	/
CCCCNC(=O)C(NS(=O)(=O)c1cccc2nsnc12)c1ccccc1 (stereo not given)	i	i	i	i	i	/	/	/	/
Cc1cc(NC(=O)CNC(=O)C2CCCCC2)no1	i	-5.3*	/	/	i	i	i	i	i
Cc1cc(-c2ccccc2)nc(SCC(=O)N2CCCC2)n1	i	-5.4*	i	i	i	i	i	i	i
C/C(CCC(C)C)=N\NC(=S)Nc1cc(S(=O)(=O)N2CCOCC2)ccc1N1CCOCC1	i	i	i	i	i	/	/	/	/
c1ccc(CSc2nnc(-c3cccs3)n2Cc2ccco2)cc1	i	-5.8*	i	i	i	83%*	i	i	i
Fc1ccc(C2N(c3ccccc3)C(=S)N3CCCN23)cc1 (stereo not given)	i	i	i	i	i	/	/	/	/
Cn1c(=O)c2[nH]c(SCC(=O)c3ccc(F)cc3)nc2n(C)c1=O	i	i	i	i	i	/	/	/	/
